Tests used:
Format in all cases: functional
[1] = biological target: Human immunodeficiency virus type 1 reverse transcriptase (Human immunodeficiency virus 1) (UniProt Q72547); assay: Compounds were evaluated for anti-RT activity by MTT dose and %protection was reported at 7 days of culture
Procedure, shortened: (§1)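 HIV-1 was preincubated with compound at 25 µM for 60 min at 37 °C, pelleted, and added to CEM-C113 cells (1×10^5 cells/mL) for 60 min at 37 °C. Medium was then replaced without compound. At days 7 and 9, viability was read by MTT assay on 100 µL of cell suspension.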

[2] = biological target: Human immunodeficiency virus type 1 reverse transcriptase (Human immunodeficiency virus 1) (UniProt Q72547); assay: Compound ability to inhibit the production of HIV reverse transcriptase (RT) in preinfected PBL (peripheral blood lymphocytes) at 7 days at a concentration 5 uM
Procedure, shortened: (§2)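 PBL were infected with HIV-1 for 1 h at 37 °C, washed twice, and resuspended in complete medium with 10% interleukin-2 and anti-human α-interferon (1000 units/mL). Cells were plated at 1×10^6 cells/well with or without compound. At each time point, 50 µL supernatant was taken for RT assay ([³H]dTTP incorporation, cpm).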

[3] = biological target: Human immunodeficiency virus type 1 reverse transcriptase (Human immunodeficiency virus 1) (UniProt Q72547); assay: Compounds were evaluated for anti-RT activity at 0 days of culture
Procedure, shortened: (§3)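 HIV-1 (12 500 CCID50) was preincubated with compound at 25 µM final for 60 min at 37 °C, pelleted by ultracentrifugation and resuspended. RT was measured at once with poly(rA)-oligo(dT) and ³H-dTTP (1 h, 37 °C, cpm). Treated virus was then put on CEM-C113 cells for 60 min and replaced with compound-free medium. Supernatant RT was read at days 7 and 9.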

[4] = biological target: Human immunodeficiency virus type 1 reverse transcriptase (Human immunodeficiency virus 1) (UniProt Q72547); assay: Compounds were evaluated for anti-RT activity by MTT dose and % cell / viability was reported at 7 days of culture; procedure, shortened: as §1
[5] = biological target: Human immunodeficiency virus type 1 reverse transcriptase (Human immunodeficiency virus 1) (UniProt Q72547); assay: Compound ability to inhibit the production of HIV reverse transcriptase (RT) in culture supernatant of monocytic U937 on at 7 days at a concentration 1 uM
Procedure, shortened: (§4)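 HIV-1-infected monocytic U937 cultures were kept up to 14 days with compound. Supernatant RT activity was measured as for CEM-C113, as [³H] cpm/50 µL. % inhibition = 100 − 100 × (cpm of treated samples / cpm of control virus).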

[6] = biological target: Human immunodeficiency virus type 1 reverse transcriptase (Human immunodeficiency virus 1) (UniProt Q72547); assay: Compound ability to inhibit the production of HIV reverse transcriptase (RT) in culture supernatant of CEM-CL13 on at 22 days at a concentration 0.2 uM
Procedure, shortened: (§5)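 CEM-C113 cells in RPMI 1640 with 5% heat-inactivated FCS and polybrene (2 µg/mL) were plated at 1×10^5 cells/mL with compound in PBS, in triplicate, and infected with HIV-1 LAV-Bru. From day 7, every 3–4 days, fresh medium with or without drug was added and 50 µL supernatant was taken for RT microassay. The RT microassay used poly(rA)-oligo(dT) and (methyl-³H)dTTP for 1 h at 37 °C, with TCA precipitation, read as cpm/50 µL.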

[7] = biological target: Human immunodeficiency virus type 1 reverse transcriptase (Human immunodeficiency virus 1) (UniProt Q72547); assay: Compound ability to inhibit the production of HIV reverse transcriptase (RT) in preinfected PBL (peripheral blood lymphocytes) at 10 days at a concentration 1 uM; procedure, shortened: as §2
[8] = biological target: Human immunodeficiency virus type 1 reverse transcriptase (Human immunodeficiency virus 1) (UniProt Q72547); assay: Compounds were evaluated for anti-RT activity by MTT dose and %protection was reported at 13 days of culture
[9] = biological target: Human immunodeficiency virus type 1 reverse transcriptase (Human immunodeficiency virus 1) (UniProt Q72547); assay: Percent inhibition evaluated for anti-RT activity at 9 days of culture; parameters: concentration or dose not given beside the values; conditions: concentration not given here; procedure, shortened: as §3
[10] = biological target: Human immunodeficiency virus type 1 reverse transcriptase (Human immunodeficiency virus 1) (UniProt Q72547); assay: Compound ability to inhibit the production of HIV reverse transcriptase (RT) in preinfected PBL (peripheral blood lymphocytes) at 14 days at a concentration 1 uM; procedure, shortened: as §2
CCRF-CEM [11] = assay: Concentration that reduced by 50% the HIV induced CPE (cytopathic effect) on day 22.; conditions: Homo sapiens, 528 h, read-out: ED50 (the source's name)
Procedure, shortened: (§6)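 CEM-C113 cells (1×10^5 cells/mL) were infected with HIV-1 LAV-Bru or mock-infected, with compound dilutions in triplicate, for at least 7 days. Medium with or without drug was renewed every 3–4 days for longer runs. MTT absorbance was read at 540 nm. CD50 = 50% reduction of mock-infected absorbance; ED50 = dose giving 50% protection from CPE. Values are averages of at least two experiments.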

CCRF-CEM [12] = assay: Concentration that reduced by 50% the HIV induced CPE (cytopathic effect) on day 11.; conditions: Homo sapiens, 264 h, read-out: ED50 (the source's name); procedure, shortened: as §6
[13] = biological target: Human immunodeficiency virus type 1 reverse transcriptase (Human immunodeficiency virus 1) (UniProt Q72547); assay: Percent inhibition measured as the production of HIV reverse transcriptase (RT) in culture supernatant of monocytic U937 on at 14 days at a concentration 1 uM
Procedure, shortened: (§7)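 U937 cells in RPMI 1640 with 5% heat-inactivated FCS, penicillin, streptomycin and polybrene (2 μg/mL), 37 °C, 5% CO2. Infected with HIV-1 LAV-Bru; compounds diluted in PBS. 50 μL supernatant aliquots were assayed for RT: 1 h, 37 °C, pH 7.8, Mg2+, poly(rA)-oligo(dT), [3H]dTTP, TCA-pyrophosphate stop, filter counting. % inhibition = 100 − 100 × (treated cpm / virus-control cpm).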

[14] = biological target: Human immunodeficiency virus type 1 reverse transcriptase (Human immunodeficiency virus 1) (UniProt Q72547); assay: Compound ability to inhibit the production of HIV reverse transcriptase (RT) in preinfected PBL (peripheral blood lymphocytes) at 14 days at a concentration 5 uM; procedure, shortened: as §2
[15] = biological target: Human immunodeficiency virus type 1 reverse transcriptase (Human immunodeficiency virus 1) (UniProt Q72547); assay: Percent inhibition measured as the production of HIV reverse transcriptase (RT) in culture supernatant of monocytic U937 on at 11 days at a concentration 1 uM; procedure, shortened: as §7
[16] = biological target: Human immunodeficiency virus type 1 reverse transcriptase (Human immunodeficiency virus 1) (UniProt Q72547); assay: Compounds were evaluated for anti-RT activity by MTT dose and % cell / viability was reported at 13 days of culture
[17] = biological target: Human immunodeficiency virus type 1 reverse transcriptase (Human immunodeficiency virus 1) (UniProt Q72547); assay: Compound ability to inhibit the production of HIV reverse transcriptase (RT) in culture supernatant of monocytic U937 on at 11 days at a concentration 1 uM; procedure, shortened: as §4
CCRF-CEM [18] = assay: Concentration required to reduce the viability of uninfected cells (CEM-CL13) by 50% on day 7.; conditions: Homo sapiens, 168 h, read-out: CD50 (the source's name); procedure, shortened: as §6
[19] = biological target: Human immunodeficiency virus type 1 reverse transcriptase (Human immunodeficiency virus 1) (UniProt Q72547); assay: Percent inhibition measured as the production of HIV reverse transcriptase (RT) in culture supernatant of monocytic U937 on at 7 days at a concentration 1 uM; procedure, shortened: as §7
[20] = biological target: Human immunodeficiency virus type 1 reverse transcriptase (Human immunodeficiency virus 1) (UniProt Q72547); assay: Percent inhibition evaluated for anti-RT activity at 7 days of culture; parameters: concentration or dose not given beside the values; conditions: concentration not given here; procedure, shortened: as §3
[21] = biological target: Human immunodeficiency virus type 1 reverse transcriptase (Human immunodeficiency virus 1) (UniProt Q72547); assay: Compound ability to inhibit the production of HIV reverse transcriptase (RT) in preinfected PBL (peripheral blood lymphocytes) at 7 days at a concentration 1 uM; procedure, shortened: as §2
[22] = biological target: Human immunodeficiency virus type 1 reverse transcriptase (Human immunodeficiency virus 1) (UniProt Q72547); assay: Compound ability to inhibit the production of HIV reverse transcriptase (RT) in culture supernatant of monocytic U937 on at 14 days at a concentration 1 uM; procedure, shortened: as §4
[23] = biological target: Human immunodeficiency virus type 1 reverse transcriptase (Human immunodeficiency virus 1) (UniProt Q72547); assay: Compound ability to inhibit the production of HIV reverse transcriptase (RT) in preinfected PBL (peripheral blood lymphocytes) at 21 days at a concentration 5 uM; procedure, shortened: as §2
[24] = biological target: Human immunodeficiency virus type 1 reverse transcriptase (Human immunodeficiency virus 1) (UniProt Q72547); assay: Compound ability to inhibit the production of HIV reverse transcriptase (RT) in preinfected PBL (peripheral blood lymphocytes) at 10 days at a concentration 5 uM; procedure, shortened: as §2
[25] = biological target: Human immunodeficiency virus type 1 reverse transcriptase (Human immunodeficiency virus 1) (UniProt Q72547); assay: Compound ability to inhibit the production of HIV reverse transcriptase (RT) in culture supernatant of CEM-CL13 on at 7 days at a concentration 0.2 uM; procedure, shortened: as §5
[26] = biological target: Human immunodeficiency virus type 1 reverse transcriptase (Human immunodeficiency virus 1) (UniProt Q72547); assay: Compound ability to inhibit the production of HIV reverse transcriptase (RT) in culture supernatant of CEM-CL13 on at 26 days at a concentration 0.2 uM; procedure, shortened: as §5

Cc1cn([C@H]2C[C@H](N=[N+]=[N-])[C@@H](COP(=O)(O)OC[C@H]3OC(O)[C@@H](O)[C@@H](O)[C@@H]3O)O2)c(=O)[nH]c1=O (stereo partly specified)
Protection [1]: 38% | Activity (c.p.m. 50ul-1) [2]: 967 | Activity (c.p.m. 50ul-1) [3]: 25000 | Cell viability [4]: 54% | Activity (c.p.m. 50ul-1) [5]: 425000 | Activity (c.p.m. 50ul-1) [6]: 27000 | Activity (c.p.m. 50ul-1) [7]: 3130 | Protection [8]: 3% | inhibition [9]: 0% | Activity (c.p.m. 50ul-1) [10]: 46100 | EC50 (CCRF-CEM [11]): 600 nM | EC50 (CCRF-CEM [12]): 200 nM | inhibition [13]: 0% | Activity (c.p.m. 50ul-1) [14]: 4130 | inhibition [15]: 5% | Cell viability [16]: 18% | Activity (c.p.m. 50ul-1) [17]: 137000 | CC50 (CCRF-CEM [18]): 27000 nM | inhibition [19]: 0% | inhibition [20]: 62% | Activity (c.p.m. 50ul-1) [21]: 943 | Activity (c.p.m. 50ul-1) [22]: 22500 | Activity (c.p.m. 50ul-1) [23]: 19500 | Activity (c.p.m. 50ul-1) [24]: 936 | Activity (c.p.m. 50ul-1) [25]: 3400 | Activity (c.p.m. 50ul-1) [26]: 85000

From ChEMBL document CHEMBL1125259, “Lipophilic glycosyl phosphotriester derivatives of AZT: synthesis, NMR transmembrane transport study, and antiviral activity” (1991)
